The results in this text go back to ChEMBL document CHEMBL4000143, “Proof of concept study for designed multiple ligands targeting the dopamine D2, serotonin 5-HT2A, and muscarinic M1 acetylcholine receptors” (J Med Chem, 2015).

In assay [1] the target is T1, D(2) dopamine receptor (Homo sapiens, UniProt P14416). Kind of assay: Displacement of [3H]-raclopride from human dopamine D2L receptor expressed in F1pIn CHO cells after 60 mins by scintillation counting analysis. In kind it is cell-based. The gist of the method: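 Binding in whole D2L-FlpIn CHO cells with [3H]raclopride as radioligand. Mean of three to four experiments, each run in duplicate.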
T1 sequence (P14416 whole entry): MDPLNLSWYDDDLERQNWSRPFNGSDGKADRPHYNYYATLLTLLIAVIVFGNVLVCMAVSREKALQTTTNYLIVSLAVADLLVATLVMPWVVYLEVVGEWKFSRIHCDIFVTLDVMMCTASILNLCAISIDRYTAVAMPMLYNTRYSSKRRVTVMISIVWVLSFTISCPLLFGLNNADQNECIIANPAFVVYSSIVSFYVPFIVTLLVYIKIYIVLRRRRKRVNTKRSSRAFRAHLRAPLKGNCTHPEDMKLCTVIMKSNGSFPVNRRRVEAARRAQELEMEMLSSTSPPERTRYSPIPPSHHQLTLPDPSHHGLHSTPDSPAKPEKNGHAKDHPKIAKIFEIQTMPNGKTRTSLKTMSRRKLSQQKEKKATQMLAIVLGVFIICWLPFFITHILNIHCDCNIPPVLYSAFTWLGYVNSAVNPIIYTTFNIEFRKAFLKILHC

Assay [2] concerns the target T2, 5-hydroxytryptamine receptor 2A (Homo sapiens, UniProt P28223). Kind of assay: Displacement of [3H]ketanserin from human 5-HT2A receptor expressed in F1pIn CHO cell membranes after 1 hr by scintillation counting method. The gist of the method: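 Binding in 5-HT2A-FlpIn CHO cell membranes with [3H]ketanserin as radioligand. Mean of three to four experiments, each run in duplicate.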

The target of assay [3] is Muscarinic acetylcholine receptor M1 (Homo sapiens) (UniProt P11229). The assay can be described thus: Agonist activity at human mAChR1 receptor expressed in F1pIn CHO cells assessed as induction of intracellular calcium mobilization relative to acetylcholine.
Chain of Muscarinic acetylcholine receptor M1 (Homo sapiens) (P11229 whole entry, looked up): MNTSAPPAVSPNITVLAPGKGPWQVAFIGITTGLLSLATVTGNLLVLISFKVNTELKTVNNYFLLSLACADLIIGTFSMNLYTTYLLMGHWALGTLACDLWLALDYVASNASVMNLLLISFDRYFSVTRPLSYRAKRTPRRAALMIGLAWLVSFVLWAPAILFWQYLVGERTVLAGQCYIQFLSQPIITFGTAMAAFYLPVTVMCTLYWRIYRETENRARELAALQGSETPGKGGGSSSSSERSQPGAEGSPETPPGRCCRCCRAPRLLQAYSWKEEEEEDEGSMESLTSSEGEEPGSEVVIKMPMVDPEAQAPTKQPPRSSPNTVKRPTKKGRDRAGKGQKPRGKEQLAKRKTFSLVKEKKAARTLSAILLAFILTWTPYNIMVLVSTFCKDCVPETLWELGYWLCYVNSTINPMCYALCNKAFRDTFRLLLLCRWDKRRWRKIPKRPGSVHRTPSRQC
Assay [4] has as its target T1, D(2) dopamine receptor. The assay can be described thus: Antagonist activity at human dopamine D2L receptor expressed in F1pIn CHO cells assessed as inhibition of ERK1/2 phosphorylation incubated for 5 mins by AlphaScreen assay. The assay is classed as cell-based. In a few lines: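 Functional affinity (KB) from interaction studies against varying dopamine concentrations, read out as pERK1/2 levels in D2L-FlpIn CHO cells. Data fitted by Gaddum–Schild analysis. Mean of three to four experiments, each run in duplicate.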

The target in assay [5] is T2, 5-hydroxytryptamine receptor 2A. The assay can be described thus: Antagonist activity at human 5-HT2A receptor expressed in F1pIn CHO cells assessed as inhibition of serotonin-induced myo-inositol 1 phosphate accumulation after 1 hr by HTRF assay. In kind it is functional, cell-based. In a few lines: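 Functional affinity (KB) from interaction studies against varying serotonin concentrations in an IP1 accumulation assay in 5-HT2A-FlpIn CHO cells. Mean of three to four experiments, each run in duplicate.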
Background: TR-FRET usually uses a lanthanide donor and a delayed reading to cut background.

The target in assay [6] is Muscarinic acetylcholine receptor M1 (Homo sapiens) (UniProt P11229). Kind of assay: Agonist activity at human mAChR1 receptor expressed in F1pIn CHO cells assessed as induction of intracellular calcium mobilization.
Assay [7] has as its target T1, D(2) dopamine receptor. Kind of assay: Antagonist activity at human dopamine D2L receptor expressed in F1pIn CHO cells assessed as inhibition of ERK1/2 phosphorylation by time-course assay. The assay is classed as cell-based.
Assay [8] addresses T1, D(2) dopamine receptor. Kind of assay: Agonist activity at human dopamine D2L receptor expressed in F1pIn CHO cells assessed as induction of ERK1/2 phosphorylation incubated for 5 mins by AlphaScreen assay relative to FBS. The assay is classed as cell-based. The gist of the method: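 D2L-FlpIn CHO cells, pERK1/2 assay. Emax is given as a percentage of the maximal response to FBS. Mean of four to six experiments, each run in duplicate.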
In general terms: In Alpha technology, singlet oxygen from a donor bead excites a nearby acceptor bead.

The target of assay [9] is T1, D(2) dopamine receptor. The assay can be described thus: Agonist activity at human dopamine D2L receptor expressed in F1pIn CHO cells assessed as induction of ERK1/2 phosphorylation incubated for 5 mins by AlphaScreen assay. In kind it is cell-based. The gist of the method:
(§1)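 D2L-FlpIn CHO cells. Agonist concentration–response curves were measured for cAMP signalling and for ERK1/2 phosphorylation. Mean of four to six experiments, each run in duplicate.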

The target in assay [10] is T1, D(2) dopamine receptor. The assay can be described thus: Agonist activity at human dopamine D2L receptor expressed in F1pIn CHO cells assessed as […] forskolin-mediated cAMP accumulation incubated for 30 mins by AlphaScreen assay relative to ropinirole. In kind it is functional, cell-based. The gist of the method: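 D2L-FlpIn CHO cells, cAMP signalling. Emax is given as a percentage of the maximal response to ropinirole. Mean of four to six experiments, each run in duplicate.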

The target in assay [11] is T1, D(2) dopamine receptor. The assay can be described thus: Agonist activity at human dopamine D2L receptor expressed in F1pIn CHO cells assessed as […] forskolin-mediated cAMP accumulation incubated for 30 mins by AlphaScreen assay. In kind it is functional, cell-based. In a few lines:
as §1

In assay [12] the target is T1, D(2) dopamine receptor. The assay can be described thus: Agonist activity at human dopamine D2L receptor expressed in F1pIn CHO cells assessed as induction of ERK1/2 phosphorylation by time-course assay. In kind it is cell-based.

One may read the Ki as the equilibrium dissociation constant of an inhibitor or competing ligand from its target. The low end stands for tighter binding, the high end for weaker binding. One may read the Emax as the size of the effect at its maximum, as opposed to the concentration needed. The term Kb denotes the affinity of an antagonist, worked out from how it opposes an agonist. Usually pKb stands for the Kb on a negative log10 scale, so that one unit is a factor of ten. As a reminder, the EC50 is the concentration that produces a half-maximal response.

Calls of active or inactive are those of the source. The rule behind the calls is not given here.

T2 sequence (P28223 whole entry): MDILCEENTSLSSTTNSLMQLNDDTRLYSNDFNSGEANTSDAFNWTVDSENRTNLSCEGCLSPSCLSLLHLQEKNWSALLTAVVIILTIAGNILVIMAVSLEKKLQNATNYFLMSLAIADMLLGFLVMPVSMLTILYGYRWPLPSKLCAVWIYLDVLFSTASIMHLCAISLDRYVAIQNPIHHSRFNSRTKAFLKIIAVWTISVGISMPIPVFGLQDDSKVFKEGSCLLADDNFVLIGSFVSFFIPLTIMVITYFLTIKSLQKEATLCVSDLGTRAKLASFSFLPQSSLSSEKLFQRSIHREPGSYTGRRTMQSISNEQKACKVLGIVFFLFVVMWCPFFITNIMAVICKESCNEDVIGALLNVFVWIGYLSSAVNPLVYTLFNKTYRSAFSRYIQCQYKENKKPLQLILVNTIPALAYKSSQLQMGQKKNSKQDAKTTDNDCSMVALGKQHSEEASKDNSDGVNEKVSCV

For the compound `O=C1COc2ccccc2N1CCCN1CCC(c2noc3cc(F)ccc23)CC1`, the results for the Ki in assay [1] and in assay [2] were 3.2 nM and 2.7 nM, respectively. The Emax entry in [3] was “inactive”. Also, the Kb in assay [4] came out at 1.2 nM; in assay [5], 21.2 nM. The results for the pKb in [4] and in assay [5] were 8.91 and 7.67, respectively. In addition, the pEC50 result in assay [6] was “inactive”. For the same compound, in assay [7], the inhibition entry was “Active”.

As for `COc1ccccc1N1CCN(CCCN2C(=O)COc3ccccc32)CC1`, the Ki in assay [1] turned out to be 42.7 nM; in [2], 275 nM. The Emax result in assay [3] is “inactive”. The Kb came out at 7.8 nM in assay [4] and 578 nM in assay [5]. In addition, the pKb in assay [4] worked out at 8.11; in assay [5], 6.24. In [6], the pEC50 entry is “inactive”. In assay [7], the inhibition result was “Active”.

In the case of `O=C1COc2ccccc2N1CCCN1CCN(c2cccc3[nH]c(=O)oc23)CC1`, the values for the Emax in assay [8] and in [10] were 26% and 97%, respectively. The results for the inhibitory constant (Ki) in assay [1] and in assay [2] were 1.7 nM and 568 nM, respectively. The 50% effective concentration (EC50) in [9] stood at 0.64 nM; in assay [11], 0.096 nM. Besides, the Emax result in assay [3] was “inactive”. For the same compound, the Kb in assay [5] is 1140 nM. In assay [5], the pKb came to 5.94. Moreover, the pEC50 entry in assay [6] is “inactive”. Besides, in assay [12], the outcome was Active.

On to `O=C1COc2ccccc2N1CCCN1CCN(c2cccc(Cl)c2Cl)CC1`, for which the results for the Ki in assay [1] and in assay [2] were 273 nM and 75.8 nM, respectively. The Emax entry in assay [3] is “inactive”. The values for the Kb in [4] and in assay [5] were 99 nM and 1860 nM, respectively. Moreover, the pKb in assay [4] worked out at 7; in assay [5] it was 5.73. Also, the pEC50 entry in assay [6] was “inactive”. In addition, the inhibition entry in assay [7] was “Active”.

For the compound `O=C1COc2ccccc2N1CCCN1CCN(c2nsc3ccccc23)CC1`, the Ki in assay [1] amounted to 17.7 nM; in [2], 5.8 nM. Also, the values for the Kb in [4] and in assay [5] were 7 nM and 235 nM, respectively. In addition, the pKb came out at 8.16 in [4] and 6.63 in [5]. The inhibition entry in assay [7] was “Active”.

In the case of `O=C(Cc1ccccc1)NC1CCN(CCCN2C(=O)COc3ccccc32)CC1`, the Ki in assay [1] was 834 nM; in assay [2] it was 1040 nM. In addition, the maximum response (Emax) in [3] is 101%. Moreover, the Kb in assay [4] is 2090 nM; in [5], 1570 nM. Further, the negative-log Kb (pKb) worked out at 5.68 in [4] and 5.8 in assay [5].
